Assay results pooled from the literature.
Each line is one published result; the experiments were not run side by side.
Sample: plasma

The AUC(0-inf) of `CCc1nc2c(C)cc(N3CCN(CC(=O)N4CC(O)C4)CC3)cn2c1N(C)c1nc(-c2ccc(F)cc2)c(C#N)s1` is reported as 14900 ng·h/mL (human; oral, 300 mg, single dose, fed, healthy volunteers).
`Cn1cc(-c2ccc(S(=O)(=O)[C@@H]3C[C@@H](C(=O)NC4(C#N)CC4)N(C(=O)C4(C(F)(F)F)CC4)C3)c(C(F)(F)F)c2)cn1` has an AUC(0-inf) of 12600 ng·h/mL (human; oral, 100 mg, single dose, fed).
`CC(C)n1cc(C#N)c2cc(-n3cc(C(=O)O)cn3)ccc21` gave an AUC(0-inf) of 7120 ng·h/mL (human; oral, 50 mg, single dose, fasted, healthy volunteers).
The AUC(0-inf) of `CO[C@H]1CC[C@H](N2C(=O)CNc3ncc(-c4ccc(C(C)(C)O)nc4)nc32)CC1` is reported as 1230 ng·h/mL (human; oral, 30 mg, patients).
`C[C@@]1(c2cc(NC(=O)c3ccc(C#N)cn3)ccc2F)C=CSC(N)=N1` has an AUC(0-inf) of 1040 ng·h/mL (human; oral, 10 mg, single dose).
With `CC(=O)Oc1ccccc1C(=O)O` the AUC(0-inf) was 7690 ng·h/mL (human; oral, 650 mg, healthy volunteers).
With `COC(=O)N[C@@H](C)CNc1nccc(-c2cn(C(C)C)nc2-c2cc(Cl)cc(NS(C)(=O)=O)c2F)n1` the AUC(0-inf) was 1880 ng·h/mL (human; oral, 50 mg, single dose).
`CC(C)(O)c1ccccc1-c1ccc2[nH]c(/C=C/c3ccc(C(F)(F)F)cc3)nc2c1` gave an AUC(0-inf) of 5690 ng·h/mL (male human; oral, 30 mg, single dose, fasted).
With `CC(C)[C@](O)(c1ccc2cc(OC(F)F)c(OC(F)F)cc2c1)c1c[nH]nn1` the AUC(0-inf) was 31100 ng·h/mL (female human; oral, 450 mg, single dose).
`COc1ccc(-n2nc(C(N)=O)c3c2C(=O)N(c2ccc(N4CCCCC4=O)cc2)CC3)cc1` gave an AUC(0-inf) of 2530 ng·h/mL (human; oral, 10 mg, single dose, healthy volunteers).
`O=C(/C=C/c1cccc(S(=O)(=O)Nc2ccccc2)c1)NO` has an AUC(0-inf) of 86400 ng·h/mL (human; intravenous, 2000 mg/m², patients).
For `CO[C@H]1/C=C\C=C(/C)C(=O)NC2=CC(=O)C(NCCN(C)C)=C(C[C@@H](C)C[C@H](OC)[C@H](O)[C@@H](C)/C=C(\C)[C@@H]1OC(N)=O)C2=O`, the AUC(0-inf) was 1220 ng·h/mL (human; intravenous, 12 mg/m², patients, infusion).
`O=C(Nc1c(Cl)cncc1Cl)c1ccc(OC(F)F)c(OCC2CC2)c1` gave an AUC(0-inf) of 65.1 ng·h/mL (human; oral, 0.5 mg, single dose, fasted).
The AUC(0-inf) of `COc1ccc([C@@H]2CN(C(=O)[C@@H](O)CO)C[C@@]2(C)[C@@H](C)O)cc1OC1CN(c2ccc(C)cn2)C1` is reported as 1850 ng·h/mL (human; oral, 5 mg, single dose, healthy volunteers).
`COc1ccc(-n2nc(C(N)=O)c3c2C(=O)N(c2ccc(N4CCCCC4=O)cc2)CC3)cc1` has an AUC(0-inf) of 3410 ng·h/mL (male human; oral, 25 mg, single dose).
With `CCCCC[C@H](O)CC[C@@H]1[C@H]2Cc3cccc(OCC(=O)O)c3C[C@H]2C[C@H]1O` the AUC(0-inf) was 0.7 ng·h/mL (human; inhaled, 36 µg, single dose, healthy volunteers).
With `CS(=O)(=O)CCC#N` the AUC(0-inf) was 327000 ng·h/mL (human; oral, 300 mg, single dose, fasted).
`CN(C)CCCNC(=O)/C(=C/CCCCC(=O)NO)COc1cccc2ccccc12` gave an AUC(0-inf) of 30700 ng·h/mL (human; intravenous, 187.5 mg/m², single dose).
With `C[C@@H](Oc1ccc(S(C)(=O)=O)cc1C(=O)N1C[C@@H]2C[C@]2(c2cc(C(F)(F)F)on2)C1)C(F)(F)F` the AUC(0-inf) was 9.17 µM·h (human; oral, 25 mg, fasted, tablet).
For `CC(C)(Sc1ccncc1-c1ccc(C#N)c2ccccc12)C(=O)O`, the AUC(0-inf) was 121 ng·h/mL (male human; oral, 5 mg, single dose, fasted, healthy volunteers).
The AUC(0-inf) of `CCCOc1ccc([C@H]2CNC(=O)N2c2ccc3[nH]cnc3c2)cc1` is reported as 2310 ng·h/mL (human; oral, 200 mg, single dose, fed, healthy volunteers).
